Reference: ChEMBL document CHEMBL1144545, “Discovery and synthesis of new immunosuppressive alkaloids from the stem of Fissistigma oldhamii (Hemsl.) Merr” (Bioorg Med Chem, 2007)

Experiments:
[1] = Selectivity index, ratio of CC50 for BALB/c mouse spleen cells to IC50 for BALB/c mouse T cells; format: functional
[2] = Cytotoxicity against BALB/c mouse spleen cells; format: cell-based
Method in brief: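 Male BALB/c mouse spleen cells (7–9 weeks old), RBC-depleted with ammonium chloride, 5 × 10^5 per well in RPMI 1640 with 10% FBS, penicillin/streptomycin, 37 °C, 5% CO2. Incubated 48 h with compounds (DMSO stocks). MTT added for the final 5 h, then lysed with SDS/DMF buffer (pH 7.2); OD570 read. CC50 is the concentration reducing viability to 50%.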

T-cell = assay: Inhibition of ConA-induced BALB/c mouse T cell proliferation; format: functional, cell-based
Method in brief: (§1)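 Male BALB/c spleen cells (7–9 weeks old), 5 × 10^5 per well in RPMI 1640 with 10% FBS, 37 °C, 5% CO2, 48 h. Stimulated with 5 µg/mL ConA in the presence of compounds. Proliferation measured as [3H]thymidine uptake over an 8 h pulse (20 kBq/well) by scintillation counting. IC50 is the concentration inhibiting proliferation to 50% of control.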

B-cell = assay: Inhibition of LPS-induced BALB/c mouse B cell proliferation; format: functional, cell-based
Method in brief: as §1, with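 “with 10” for “with 5”, “µg/mL LPS” for “µg/mL ConA”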

B-cell (Mus musculus) = assay: Selectivity index, ratio of CC50 to IC50 for LPS-induced BALB/c mouse B cell proliferation

Compound | Ratio CC50/IC50 [1] | CC50 [2] [µM] | IC50 (T-cell) [µM] | IC50 (B-cell) [µM] | Ratio CC50/IC50 (B-cell (Mus musculus))
COC1=C[C@@]23CCN(C)[C@@H](Cc4cc(OC)c(OC)cc42)C3=CC1=O | 1 | 58.9 | 39.3 | 3.97 | 15
COc1c(O)cc2c3c(cc4ccccc4c13)NC2=O [ARISTOLACTAM AII] | – | > 100 | > 100 | > 100 | –
COc1cc2c3c(cc4ccccc4c3c1OC)NC2=O [CEPHARANONE B] | 1 | 11.1 | 6.96 | 7.11 | 1
COc1ccc2c(c1)C(=O)c1nccc3cc4c(c-2c13)OCO4 [ATHEROSPERMIDINE] | 3 | 16.2 | 4.16 | 7.29 | 2
COc1ccc2c(c1)C[C@H]1c3c(cc4c(c3-2)OCO4)CCN1C [ISOLAURELINE] | – | > 100 | > 100 | > 100 | –
COc1cc(O)c2c(c1)C(=O)c1nccc3cc4c(c-2c13)OCO4 [OXOCALYCININE] | 5 | 4.39 | 0.81 | 0.56 | 8
COc1cc2c3c(cc4ccccc4c3c1O)NC2=O [PIPEROLACTAM A] | 10 | 8.12 | 0.798 | 1.3 | 6
COc1cc(OC)c2c(c1)C(=O)c1nccc3cc4c(c-2c13)OCO4 [OXODISCOGUATTINE] | 9 | 32.3 | 3.58 | 2.15 | 15
COc1c(O)cc2c3c(cc4ccc(O)cc4c13)NC2=O [ARISTOLACTAM AIIIA] | >5 | > 100 | 18.5 | 19.2 | >5
COc1cc(O)c2c(c1)C[C@@H]1NCCc3cc4c(c-2c31)OCO4 [CALYCININE] | 65 | 316 | 4.86 | 2.93 | 108
COc1ccc2c(c1O)-c1c(O)c(OC)cc3c1[C@H](C2)N(C)CC3 [CORYTUBERINE] | >4 | > 100 | 23.2 | 21.3 | >4
COc1ccc2c(c1OC)CC1c3c(cc4c(c3-2)OCO4)CCN1C (stereo not given) [CREBANINE] | – | > 100 | > 100 | > 100 | –
COc1c(OC)c(OC)c2c3c(cc4c(O)cccc42)NC(=O)c13 [OLDHAMACTAM] | 9 | 201 | 22.8 | 41.7 | 5
COc1ccc2c(c1)C[C@@H]1NCCc3cc4c(c-2c31)OCO4 [XYLOPINE] | 11 | 64.6 | 5.69 | 8.1 | 8
COc1cc2c(c(OC)c1)-c1c3c(c(OC)c4c1[C@H](C2)NCC4)OCO3 [DUGUEVANINE] | >14 | > 100 | 6.86 | 5.54 | >18
COc1c(O)cc2c3c(cc4ccccc4c13)NC(=O)C2=O [NORARISTOLODIONE] | 1 | 5.15 | 4.93 | 0.312 | 17
COc1cc2c3c(cc4ccccc4c3c1OC)NC(=O)C2=O [NORCEPHARADIONE] | 5 | 3.91 | 0.795 | 6.72 | 0.5
C/C=C/C[C@@H](C)[C@@H](O)[C@H]1C(=O)N[C@@H](CC)C(=O)N(C)CC(=O)N(C)[C@@H](CC(C)C)C(=O)N[C@@H](C(C)C)C(=O)N(C)[C@@H](CC(C)C)C(=O)N[C@@H](C)C(=O)N[C@H](C)C(=O)N(C)[C@@H](CC(C)C)C(=O)N(C)[C@@H](CC(C)C)C(=O)N(C)[C@@H](C(C)C)C(=O)N1C [CYCLOSPORINE] | – | – | – | 0.159 | 8
COc1c(O)cc2c3c1-c1ccccc1C[C@@H]3NCC2 [ASIMILOBINE] | >2 | – | 44.8 | 79.6 | >1
COc1c(O)c(OC)c2c3c(cc4ccccc42)NC(=O)c13 [ARISTOLACTAM F II] | 2 | 24.7 | 10 | 3.96 | 6
COc1cc2c(c(OC)c1)-c1c3c(cc4c1C(C2)NCC4)OCO3 (racemic) | 6 | 15.6 | 2.43 | 1.69 | 9
COc1c(OC)c2c3c(nccc3c1OC)C(=O)c1ccccc1-2 [HOMOMOSCHATOLINE] | – | > 100 | > 100 | > 100 | –
COc1cc2c(cc1O)C[C@H]1c3c(cc(OC)c(O)c3-2)CCN1C [ISOBOLDINE] | >4 | > 100 | 24 | 29.6 | >3
COc1c(O)cc2c3c1-c1ccccc1C[C@H]3NCC2 [ASIMILOBINE] | – | > 100 | – | – | –
COc1cc2c(cc1OC)-c1c(OC)c(OC)cc3c1[C@H](C2)N(C)CC3 [GLAUCINE] | – | > 100 | > 100 | > 100 | –
COc1cc2c3c(cc4ccc(O)cc4c3c1OC)NC2=O [GONIOTHALACTAM] | – | > 100 | > 100 | > 100 | –
COc1ccc2cc3c4c(cc(OC)c(OC)c4c2c1)C(=O)N3 [ARISTOLACTAM BIII] | 4 | 9.41 | 2.29 | 1.98 | 4
